Screening data (PubChem)
CHRM4 agonist: agonists of human muscarinic M4 receptor (CHRM4) | P08173 | CHO-K1 hM4/Gqi5, Fluo-8 calcium fluorescence; vehicle 0%, full acetylcholine response 100% | activation, % at 3 µM | 0.14% of 360,000 active;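 active = activation above the run mean over all test wells plus 3 SD, cut at about 32% in these data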;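 note: peak over basal fluorescence ratio per well then scaled between controls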
CHRM4 antagonist: antagonists of human muscarinic M4 receptor (CHRM4) | 0.73% of 360,000 active | AID 624125 | P08173 | CHO-hM4 cells, ACh EC80, Fluo-8 calcium fluorescence | inhibition, % at 3 µM;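 active = inhibition above its plate's cutoff, the mean inhibition of sample wells plus 3 SD, cut at about 27% in these data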
M4 PAM: positive allosteric modulators of human muscarinic M4 receptor; activation, % at 3 µM; AID 624126; 0.4% of 360,000 active; CHO-K1 hM4/Gqi5, Fluo-8 calcium fluorescence, ACh EC20; 0% = ACh EC20, 100% = maximal ACh; P08173;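 active = activation above its plate's cutoff, the mean activation of sample wells plus 3 SD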
CHRM5 antagonist: antagonists of human muscarinic M5 receptor (CHRM5); P08912; CHO-hM5 cells, Fluo-8 calcium fluorescence, ACh EC80; inhibition, % at 3 µM; 0.59% of 360,000 active; AID 624040;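 active = inhibition above a per-plate cutoff, the mean of that plate's test compounds plus 3 SD, cut at about 27% in these data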
Target sequence (P08912 whole entry, looked up): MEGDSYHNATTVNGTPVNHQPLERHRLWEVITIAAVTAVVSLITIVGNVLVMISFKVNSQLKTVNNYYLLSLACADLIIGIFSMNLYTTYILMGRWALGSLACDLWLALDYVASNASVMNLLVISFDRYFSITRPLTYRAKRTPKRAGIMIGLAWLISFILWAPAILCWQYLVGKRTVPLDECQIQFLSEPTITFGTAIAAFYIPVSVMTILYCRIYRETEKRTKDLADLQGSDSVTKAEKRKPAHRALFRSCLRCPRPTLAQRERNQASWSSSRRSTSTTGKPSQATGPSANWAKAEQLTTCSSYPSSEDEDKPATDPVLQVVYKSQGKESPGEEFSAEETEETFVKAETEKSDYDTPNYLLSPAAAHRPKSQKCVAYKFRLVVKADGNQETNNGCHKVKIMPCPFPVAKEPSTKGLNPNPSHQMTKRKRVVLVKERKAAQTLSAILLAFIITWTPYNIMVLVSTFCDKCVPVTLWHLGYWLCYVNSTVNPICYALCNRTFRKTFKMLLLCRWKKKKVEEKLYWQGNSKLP
CHRM5 agonist: agonists of human muscarinic M5 receptor (CHRM5). 0.19% of 360,000 active. CHO-K1 hM5 cells, Fluo-8 calcium fluorescence; 0% DMSO wells, 100% maximal acetylcholine response. activation, % at 3 µM. P08912. AID 624037;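 active = activation above the run's mean over test compounds plus 3 SD, cut at about 23% in these data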;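 note: signal is peak over basal fluorescence ratio across the kinetic read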
CHRM5 PAM: potentiates acetylcholine response at human M5 receptor | 0.3% of 360,000 active | activation, % at 3 µM | P08912 | CHO-K1 hM5, Fluo-8 calcium, ACh EC20 PAM; 0% = ACh EC20, 100% = ACh EC100;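 active = activation above the run cutoff, the mean activation of all test compounds plus 3 SD, cut at about 18% in these data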
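Replicates: One well per compound, no replicates | System: Human M5 receptor in CHO-K1 cells | Benchmarks: Low control EC20 acetylcholine (0%), high control EC100 acetylcholine (100%) | Probe or stimulus: Acetylcholine, EC20 level | Times: Fluo-8 loading 80 min at 37 °C plus 30 min room temperature | Signal: Intracellular calcium via Fluo-8 fluorescence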
Hits are given with their value; n = inactive. An excerpt weighted towards active compounds, which were near 1.8% of everything screened.

SMILES	CHRM4 agonist	CHRM4 antagonist	M4 PAM	CHRM5 antagonist	CHRM5 agonist	CHRM5 PAM
COC(=O)[C@@]1(Sc2ccc(C)cc2)CC(=O)N(c2ccc(Cl)cc2)[C@@H]1c1ccccc1	n	n	n	n	n	n
O=C(NCCN1CCOCC1)c1ccc2c(c1)N(Cc1ccccc1)C(=O)CS2	n	37.2	n	n	n	n
CC(=O)OCC1OC(n2cc(F)c(=O)[nH]c2=O)C(OC(C)=O)C1OC(C)=O (stereo not drawn)	n	n	n	n	n	n
O=C(NCC1CCCO1)c1cccc2c1C(=O)c1ccc(N3CCC(Cc4ccccc4)CC3)cc1S2(=O)=O (stereo not drawn)	73	35	n	34	43	n
Cc1ccnc(NC(=O)c2cccc(S(=O)(=O)N3CCN(c4ccc(F)cc4)CC3)c2)c1	n	n	n	n	n	n
O=C(CCCN1C(=O)/C(=C\c2cccs2)SC1=S)Nc1cccc(C(=O)O)c1	n	n	21	n	n	n
Cc1ccc(C(=O)Nc2ncc([N+](=O)[O-])s2)cc1	n	n	n	31.6	n	n
O=C(CSc1nc(=O)[nH]c2c1CCCC2)Nc1ccc(F)cc1F	n	n	22	n	n	n
O=C(Nc1ccccc1N1CCOCC1)c1ccccc1NS(=O)(=O)c1ccc(F)cc1	n	n	n	n	n	n
CC(O)CC(=O)OC[C@]12CC[C@H]3[C@@](C)(CC[C@H]4C(C)(C)CCC[C@]34C)[C@@H]1CC(C1=CC(=O)OC1O)O2 (stereo partly drawn)	n	64	n	n	n	n
CC[C@@]12C(=O)N(c3cccc(Cl)c3)C(=O)N1[C@H](c1ccc(Br)cc1)[C@@H]1C(=O)N(C(C)(C)C)C(=O)[C@@H]12	n	n	27.6	n	n	n
CC(C)OP(=O)(OC(C)C)C(O)c1cccc([N+](=O)[O-])c1 (stereo not drawn)	n	n	n	n	n	n
CC[C@H](C)[C@H]1CNC(=O)C(=O)N1CC1CCN(CCCc2ccc(OC)c(OC)c2)CC1	n	n	n	n	n	n
COc1ccc(CCNC(=O)CS(=O)(=O)c2cn(CC(=O)N(C(C)C)C(C)C)c3ccccc23)cc1OC	n	n	n	n	n	n
O=C(CCN1CCN(CCO)CC1)Nc1ccc(OCc2ccccc2)cc1	n	n	n	n	n	n
COc1ccc(Br)cc1CN(C)C(=O)c1cnc(C)cn1	n	n	n	n	n	n
COc1cccc(N=Nc2ccc3cccnc3c2O)c1	43	n	n	n	42	n
CC(C)c1ccccc1OCC(=O)Nc1ccccc1C(=O)N1CCOCC1	n	n	n	n	n	n
COc1cccc(CNC(=O)CCNS(=O)(=O)c2ccc3[nH]c(=O)oc3c2)c1	n	n	16.4	n	n	n
COc1cccc(OCC(=O)NNC(=O)c2ccc3ccccc3c2)c1	n	n	n	n	n	n
Cn1cccc1C1CCCN1CC(=O)Nc1ccc(C(N)=O)cc1 (stereo not drawn)	n	n	n	n	n	n
O=C1CCC(=O)N1c1ccc(NC2CCN(Cc3ccccc3)CC2)c([N+](=O)[O-])c1	n	n	n	n	n	n
Brc1cnc(N2CCCC2)nc1N1CCOCC1	n	27.3	n	n	n	n
Cc1ccc(COc2coc(CN3CCN(C(=O)c4ccco4)CC3)cc2=O)cc1	n	n	n	n	n	n
Cn1cc(C(=O)N2CCN(c3ccccn3)CC2)c(=O)c2cc(S(=O)(=O)N3CCOCC3)ccc21	n	n	n	n	n	20
O=C(OCc1nnc(-c2ccccc2)o1)C1CC(=O)N(CCc2ccccc2)C1 (stereo not drawn)	n	n	25.2	n	n	n
COc1ccc2[nH]cc(/C=N/NS(=O)(=O)c3ccc(C)cc3)c2c1	n	28	n	n	n	n
N=c1sccn1CC(=O)NCCc1ccc(Cl)cc1Cl	n	35	n	n	n	n
